Data set [1] addresses T1, Intercellular adhesion molecule (ICAM-1), Integrin alpha-L/beta-2 (Homo sapiens, UniProt P05107+P20701). The data set is described as follows: Dissociation constant for human Lymphocyte function associated antigen 1 in LFA-1/ICAM-1 binding assay. The class given is protein-complex assay.
In data set [2] the target is T1, Intercellular adhesion molecule (ICAM-1), Integrin alpha-L/beta-2. The data set is described as follows: Dissociation constant against human Lymphocyte function associated antigen1 in LFA-1/ICAM-1 binding assay. The class given is protein-complex assay.
Data set [3] is described as follows: Concentration of compound required for 50% inhibition of aggregation of JY cell lines. The conditions noted are these: Homo sapiens. The class given is functional, cell-based.
Data set [4] relates to Cell line. The data set is described as follows: cells. The class given is functional, cell-based. The following applies: Homo sapiens, Blood.
The species named for a further data set is Mus musculus. The data set is described as follows: tissue or blood. The class given is functional, organism-based.
Data set [5] in a line: Concentration required to inhibit aggregation of JY cells. The class given is functional, cell-based. The conditions noted are these: Homo sapiens.
Data set [6] has as its system Cell line. The experiment in a line: Concentration required for irreversible binding to human liver microsomes. The class given is functional.
Data set [7] can be described thus: Maximum plasma concentration present after 4 hours of administration of compound of at 100 mg/kg. The class given is ADME, organism-based, Homo sapiens. The arrangement: dose 100 mg/kg. The following applies: read-out: Concentration. A digest of the protocol: (§1)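 Mice in the SEB-induced IL-2 production experiment were dosed orally at 30 or 100 mg/kg. Plasma drug concentration was measured 4 h after dosing and reported in ng/mL.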

A short description of data set [8]: Concentration required for inhibition of aggregation of JY cell line. The class given is functional, cell-based. The conditions noted are these: Homo sapiens.
The nature of data set [9]: Maximum plasma concentration present after 4 hours of administration of compound of at 30 mg/kg. The conditions noted are these: read-out: Concentration. The arrangement: dose 30 mg/kg. The class given is ADME, organism-based, Homo sapiens.
A short description of data set [10]: Maximum plasma concentration present after 4 hours of administration of compound of concentration 100 mg/kg. The class given is ADME, organism-based, Homo sapiens. Further details: dose 100 mg/kg. The conditions noted are these: read-out: Concentration. The method in brief:
as §1

The nature of data set [11]: Maximum plasma concentration present after 4 hours of administration of compound at 30 mg/kg. The arrangement: dose 30 mg/kg. The class given is ADME, organism-based, Homo sapiens. The conditions noted are these: read-out: Concentration.
The target of data set [12] is T1, Intercellular adhesion molecule (ICAM-1), Integrin alpha-L/beta-2. The data set is described as follows: Dissociation constant for human Lymphocyte function associated antigen1 in LFA-1/ICAM-1 binding assay.
Data set [13] shares this target. The experiment in a line: Dissociation constant for human Lymphocyte function-associated antigen-1 in LFA-1/ICAM-1 binding assay. The class given is protein-complex assay.

T1 sequence (P20701 whole entry): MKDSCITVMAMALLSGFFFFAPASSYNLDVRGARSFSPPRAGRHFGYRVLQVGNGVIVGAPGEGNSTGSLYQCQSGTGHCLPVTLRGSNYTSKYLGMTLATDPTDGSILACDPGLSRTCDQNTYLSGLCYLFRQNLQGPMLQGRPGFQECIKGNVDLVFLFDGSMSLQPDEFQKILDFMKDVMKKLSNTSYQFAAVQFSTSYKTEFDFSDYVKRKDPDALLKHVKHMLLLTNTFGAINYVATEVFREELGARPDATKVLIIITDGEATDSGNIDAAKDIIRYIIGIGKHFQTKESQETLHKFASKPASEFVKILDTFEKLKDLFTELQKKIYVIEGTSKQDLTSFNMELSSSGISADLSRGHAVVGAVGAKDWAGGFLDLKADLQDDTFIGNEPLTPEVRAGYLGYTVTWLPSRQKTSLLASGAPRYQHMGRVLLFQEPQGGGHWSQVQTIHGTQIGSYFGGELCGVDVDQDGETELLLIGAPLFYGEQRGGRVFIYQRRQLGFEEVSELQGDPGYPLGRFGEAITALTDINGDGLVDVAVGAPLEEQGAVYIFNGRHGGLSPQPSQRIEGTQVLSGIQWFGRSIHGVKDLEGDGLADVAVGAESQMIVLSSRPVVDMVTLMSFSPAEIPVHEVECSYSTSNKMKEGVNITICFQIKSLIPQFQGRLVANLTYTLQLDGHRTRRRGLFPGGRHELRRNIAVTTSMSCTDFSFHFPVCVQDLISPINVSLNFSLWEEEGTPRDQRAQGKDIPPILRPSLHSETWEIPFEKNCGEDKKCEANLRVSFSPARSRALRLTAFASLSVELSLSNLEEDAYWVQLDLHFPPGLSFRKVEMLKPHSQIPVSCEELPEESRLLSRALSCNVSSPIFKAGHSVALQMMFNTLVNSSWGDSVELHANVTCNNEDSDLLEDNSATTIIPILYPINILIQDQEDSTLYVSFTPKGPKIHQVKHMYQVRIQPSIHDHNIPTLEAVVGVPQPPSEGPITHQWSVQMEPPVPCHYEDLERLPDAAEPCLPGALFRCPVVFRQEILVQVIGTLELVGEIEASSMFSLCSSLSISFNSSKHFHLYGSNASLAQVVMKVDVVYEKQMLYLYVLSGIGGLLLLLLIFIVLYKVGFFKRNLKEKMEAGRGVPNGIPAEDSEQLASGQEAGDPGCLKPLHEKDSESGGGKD
T1 sequence (P05362 whole entry, further chain): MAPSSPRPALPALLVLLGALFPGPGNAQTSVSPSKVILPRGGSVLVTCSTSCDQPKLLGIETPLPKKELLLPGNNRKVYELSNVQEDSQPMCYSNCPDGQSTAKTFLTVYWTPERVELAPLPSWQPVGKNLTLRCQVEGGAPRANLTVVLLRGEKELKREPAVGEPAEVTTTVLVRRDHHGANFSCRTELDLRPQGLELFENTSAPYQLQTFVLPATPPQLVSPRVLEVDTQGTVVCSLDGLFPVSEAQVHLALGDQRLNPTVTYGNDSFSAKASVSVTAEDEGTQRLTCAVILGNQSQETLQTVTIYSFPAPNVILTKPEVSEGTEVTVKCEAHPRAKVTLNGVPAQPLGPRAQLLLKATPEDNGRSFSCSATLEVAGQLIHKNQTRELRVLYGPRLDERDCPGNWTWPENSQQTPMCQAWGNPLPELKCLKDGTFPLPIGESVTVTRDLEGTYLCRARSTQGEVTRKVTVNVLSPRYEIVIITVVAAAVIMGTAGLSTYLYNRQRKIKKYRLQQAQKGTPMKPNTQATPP
T1 sequence (P05107 whole entry): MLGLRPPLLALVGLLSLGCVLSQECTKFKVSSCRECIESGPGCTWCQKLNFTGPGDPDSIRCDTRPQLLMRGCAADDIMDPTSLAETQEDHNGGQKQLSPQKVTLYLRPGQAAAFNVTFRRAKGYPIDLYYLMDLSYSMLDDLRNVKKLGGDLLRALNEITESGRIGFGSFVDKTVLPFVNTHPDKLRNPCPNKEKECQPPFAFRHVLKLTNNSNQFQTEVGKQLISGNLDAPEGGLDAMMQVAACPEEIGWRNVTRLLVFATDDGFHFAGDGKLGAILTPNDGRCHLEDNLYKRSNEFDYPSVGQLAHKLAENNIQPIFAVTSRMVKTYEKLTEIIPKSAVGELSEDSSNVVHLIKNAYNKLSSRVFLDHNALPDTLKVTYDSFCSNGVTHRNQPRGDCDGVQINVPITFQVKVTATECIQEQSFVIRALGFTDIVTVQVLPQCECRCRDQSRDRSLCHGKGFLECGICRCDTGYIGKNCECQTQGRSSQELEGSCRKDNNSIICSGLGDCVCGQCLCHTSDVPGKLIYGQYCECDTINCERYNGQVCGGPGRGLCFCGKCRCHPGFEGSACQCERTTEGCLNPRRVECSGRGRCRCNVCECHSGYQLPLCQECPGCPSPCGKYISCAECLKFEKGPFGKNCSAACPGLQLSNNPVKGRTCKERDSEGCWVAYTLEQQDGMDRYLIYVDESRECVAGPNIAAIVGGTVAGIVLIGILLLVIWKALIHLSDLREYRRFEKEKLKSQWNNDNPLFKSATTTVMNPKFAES

`CC1(Cc2ccc(Br)cc2)C(=O)N(c2cc(Cl)cc(Cl)c2)c2nc(I)cn21` (centres undefined) showed a Kd in data set [1] greater than 20000 nM.
Same read-out and setting: as for `COCCCS(=O)(=O)c1cnc2n1[C@](C)(Cc1ccc(Br)cc1)C(=O)N2c1cc(Cl)cc(Cl)c1`, the figure is 20 nM; as for `CC1(Cc2ccc(Br)cc2)C(=O)N(c2cc(Cl)cc(Cl)c2)c2ncc(C#N)n21` (centres undefined), 190 nM.
With `CC1(Cc2ccc(Br)cc2)C(=O)N(c2cc(Cl)cc(Cl)c2)c2nc(Br)cn21` (centres undefined), binding in data set [1] was characterised by a dissociation constant (Kd) of 630 nM.
As to `CC1(Cc2ccc(Br)cc2)C(=O)N(c2cc(Cl)cc(Cl)c2)c2nc(C#N)cn21` (centres undefined), the Kd in data set [1] came out at 280 nM.
Regarding `C[C@@]1(Cc2ccc(Br)cc2)C(=O)N(c2cc(Cl)cc(Cl)c2)c2ncc(S(=O)(=O)N3CCNCC3)n21`, the equilibrium dissociation constant (Kd) in data set [2] came to 400 nM; in data set [1], 50 nM. For the same compound, the IC50 in data set [3] turned out to be 380 nM; in the data set with Cell line [4], 27800 nM; in the data set listed under Mus musculus, 27800 nM.
Compound `CN1C(=O)N(c2cc(Cl)cc(Cl)c2)C(=O)[C@@]1(C)Cc1ccc(Br)cc1` registered a 50% inhibitory concentration (IC50) in data set [5] of 240 nM. The same compound registered an Activity in the data set with Cell line [6] of 141 pM/min/mg.
With `C[C@@]1(Cc2ccc(Br)cc2)C(=O)N(c2cc(Cl)cc(Cl)c2)c2nccn21`, the Cmax in data set [7] stood at 155 ng/mL; in data set [9], 25 ng/mL. The compound also showed an IC50 in data set [8] of 1200 nM. For the same compound, the Kd in data set [1] was 10 nM. Besides, the Activity in the data set on Cell line [6] is on record as 114 pM/min/ml.
In turn, `C[C@@]1(Cc2ccc(Br)cc2)C(=O)N(c2cc(Cl)cc(Cl)c2)c2ncc(S(=O)(=O)CCCN)n21` registered a Kd in data set [1] of 170 nM.
In [1], `CC1(Cc2ccc(Br)cc2)C(=O)N(c2cc(Cl)cc(Cl)c2)c2ncc(I)n21` (centres undefined) displayed a Kd of 410 nM.
Same read-out and setting: as for `CC1(Cc2ccc(Br)cc2)C(=O)N(c2cc(Cl)cc(Cl)c2)c2nncn21` (centres undefined), the figure is 40 nM; as for `CC1(Cc2ccc(Br)cc2)C(=O)N(c2cc(Cl)cc(Cl)c2)c2nccn21` (racemic), 380 nM.
As to `CC1(Cc2ccc(Br)cc2)C(=O)N(c2cc(Cl)cc(Cl)c2)c2nnnn21` (centres undefined), binding in data set [1] was put at a Kd of 110 nM.
`C[C@@]1(Cc2ccc(Br)cc2)C(=O)N(c2cc(Cl)cc(Cl)c2)c2ncc(S(C)(=O)=O)n21`: the Cmax in data set [10] amounted to 14400 ng/mL; in [11] it was 2800 ng/mL. In addition, in data set [8], the IC50 was determined as 260 nM. Also, the Kd in data set [1] stood at 50 nM.
`C[C@@]1(Cc2ccc(Br)cc2)C(=O)N(c2cc(Cl)cc(Cl)c2)c2ncc(S(=O)(=O)N3CCCCC3)n21` had a Kd in data set [1] of 50 nM.
In turn, `C[C@@]1(Cc2ccc(Br)cc2)C(=O)N(c2cc(Cl)cc(Cl)c2)c2ncc(S(=O)(=O)CCO)n21` returned a Kd in data set [1] of 40 nM.
In data set [1], `CNCCCS(=O)(=O)c1cnc2n1[C@](C)(Cc1ccc(Br)cc1)C(=O)N2c1cc(Cl)cc(Cl)c1` showed a Kd of 150 nM.
`CC1(Cc2ccc(Br)cc2)C(=O)N(c2cc(Cl)cc(Cl)c2)c2ncc(S(C)(=O)=O)n21` (centres undefined): the Kd in data set [1] worked out at 70 nM.
Turning to `C[C@@]1(Cc2ccc(Br)cc2)C(=O)N(c2cc(Cl)cc(Cl)c2)c2ncc(S(=O)(=O)N3CCC(=O)CC3)n21`, the Kd in [2] was 300 nM; in [1] it was 10 nM. Further, the IC50 in data set [3] stood at 250 nM; in the data set with Cell line [4], 5500 nM; in the data set filed under Mus musculus it was 5500 nM.
As to `C[C@@]1(Cc2ccc(Br)cc2)C(=O)N(c2cc(Cl)cc(Cl)c2)c2ncc(S(=O)(=O)CCCO)n21`, the Kd in data set [2] is 100 nM; in data set [12] it was 10 nM; in data set [1], 10 nM. In addition, the IC50 in data set [3] was determined as 90 nM; in the data set with Cell line [4], 10400 nM.
For `CC1(Cc2ccc(Br)cc2)C(=O)N(c2cc(Cl)cc(Cl)c2)c2ncc(Br)n21` (centres undefined), in [1], the Kd amounted to 180 nM.
On to `COc1cnc2n1C(C)(Cc1ccc(Br)cc1)C(=O)N2c1cc(Cl)cc(Cl)c1` (centres undefined), for which the Kd in data set [1] is 360 nM.
In data set [1], `C[C@@]1(Cc2ccc(Br)cc2)C(=O)N(c2cc(Cl)cc(Cl)c2)c2ncc(S(=O)(=O)CCCCO)n21` registered a Kd of 10 nM.
`Cc1cnc2n1C(C)(Cc1ccc(Br)cc1)C(=O)N2c1cc(Cl)cc(Cl)c1` (centres undefined) registered a Kd in [1] of 340 nM.
As to `CC(=O)NCCCS(=O)(=O)c1cnc2n1[C@](C)(Cc1ccc(Br)cc1)C(=O)N2c1cc(Cl)cc(Cl)c1`, the Kd was 70 nM in data set [2] and 30 nM in data set [1]. Also, the IC50 in [3] stood at 350 nM; in the data set on Cell line [4] it was 9500 nM; in the data set filed under Mus musculus, 9500 nM.
As for `CC(=O)OCCCCS(=O)(=O)c1cnc2n1[C@](C)(Cc1ccc(Br)cc1)C(=O)N2c1cc(Cl)cc(Cl)c1`, the Kd in data set [1] turned out to be 30 nM.
For the compound `C[C@@]1(Cc2ccc(Br)cc2)C(=O)N(c2cc(Cl)cc(Cl)c2)c2ncc(S(=O)(=O)N3CCC(O)CC3)n21`, the Kd in [2] amounted to 40 nM; in [13], 9 nM; in [1] it was 8 nM. The IC50 in data set [3] stood at 30 nM; in the data set with Cell line [4] it was 4600 nM; in the data set listed under Mus musculus, 4600 nM.
Consider `CC(=O)OCCCS(=O)(=O)c1cnc2n1[C@](C)(Cc1ccc(Br)cc1)C(=O)N2c1cc(Cl)cc(Cl)c1`, for which the results for the Kd in data set [2] and in data set [1] were 40 nM and 10 nM, respectively. Besides, the IC50 stood at 370 nM in data set [3] and 7000 nM in the data set on Cell line [4].
Consider `C[C@@]1(Cc2ccc(Br)cc2)C(=O)N(c2cc(Cl)cc(Cl)c2)c2ncc(S(=O)(=O)N3CCCC(O)C3)n21` (some centres undefined), for which the Kd in data set [1] was found to be 70 nM.
With `C[C@]1(Cc2ccc(Br)cc2)C(=O)N(c2cc(Cl)cc(Cl)c2)c2nccn21`, the Kd in data set [1] is greater than 7000 nM.
`C[C@@]1(Cc2ccc(Br)cc2)C(=O)N(c2cc(Cl)cc(Cl)c2)c2ncc(S(=O)(=O)N3CCOCC3)n21` registered a Kd in data set [1] of 20 nM.
With `CC1(Cc2ccc(Br)cc2)C(=O)N(c2cc(Cl)cc(Cl)c2)c2nc(S(C)(=O)=O)cn21` (centres undefined), binding in data set [1] was put at a Kd of 920 nM.

(Values after ChEMBL document CHEMBL1138790, “Second-generation lymphocyte function-associated antigen-1 inhibitors: 1H-imidazo[1,2-alpha]imidazol-2-one derivatives” (J Med Chem, 2004).)
